From PMC3561458 (Investigational new drugs, 2011)

Assay: Plasma pharmacokinetics
Format: in vivo, human
Settings: for AUC(0-t) / Cmax / Vd/F / half-life: human, plasma, oral; for Vd/F: Vz/F
How it was run: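 The test compound is given orally once daily for 7 days in 2-week cycles (S1). Plasma is sampled in cycle 1 on days 1, 2, 4, 7, 8 and 9, and in cycle 2 on days 1, 4 and 7. Cycle 1 day 1 is sampled from 30 min to 24 h after dosing and day 7 from 30 min to 96 h. Parent and metabolite are measured by validated LC-MS-MS, with calibration ranges of 0.00109–1.09 and 0.00105–1.05 μM respectively.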

CNC(=O)c1nn(C)c2c1C(C)(C)Cc1cnc(Nc3ccc(N4CCN(C)CC4)cc3)nc1-2 [PHA-848125AC, N,1,4,4-tetramethyl-8-{[4-(4-methylpiperazin-1-yl)phenyl]amino}-4,5-dihydro-1H-pyrazolo [4,3-h]quinazoline-3-carboxamide]
CL/F (S1 50 mg/day, mean±SD, n=2): 19.7 ± 4.35 L/h
CL/F (S1 100 mg/day, mean±SD, n=6): 13.7 ± 6.49 L/h
CL/F (S1 200 mg/day, mean±SD, n=6): 15.2 ± 2.44 L/h
CL/F (S1 300 mg/day, n=1): 7.78 L/h
CL/F (S2 150 mg/day, mean±SD, n=4): 16.4 ± 6.16 L/h
CL/F (S2 200 mg/day, mean±SD, n=3): 12.7 ± 1.60 L/h
accumulation factor after repeated administrations (both schedules): 3
AUC(0-t) (50 mg/day, AUC0-24, S1 50 mg/day, Day 1, mean±SD, n=3): 2.5 ± 0.6 µM·h
AUC(0-t) (50 mg/day, AUC0-24, S1 50 mg/day, Day 7, mean±SD, n=3): 6.8 ± 2.2 µM·h
AUC(0-t) (50 mg/day, AUCt, S1 50 mg/day, Day 7, mean±SD, n=3): 11.7 ± 5.4 µM·h
Cmax (50 mg/day, S1 50 mg/day, Day 1, mean±SD, n=3): 200 ± 100 nM
Cmax (50 mg/day, S1 50 mg/day, Day 7, mean±SD, n=3): 400 ± 200 nM
Vd/F (50 mg/day, S1 50 mg/day, mean±SD, n=2): 707 ± 39.8 L
half-life (50 mg/day, t1/2,z, S1 50 mg/day, mean±SD, n=2): 25.3 ± 4.18 h
AUC(0-t) (100 mg/day, AUC0-24, S1 100 mg/day, Day 1, mean±SD, n=6): 6 ± 2.2 µM·h
AUC(0-t) (100 mg/day, AUC0-24, S1 100 mg/day, Day 7, mean±SD, n=6): 20 ± 11 µM·h
AUC(0-t) (100 mg/day, AUCt, S1 100 mg/day, Day 7, mean±SD, n=6): 43.4 ± 26.8 µM·h
Cmax (100 mg/day, S1 100 mg/day, Day 1, mean±SD, n=6): 400 ± 100 nM
Cmax (100 mg/day, S1 100 mg/day, Day 7, mean±SD, n=6): 1200 ± 500 nM
Vd/F (100 mg/day, S1 100 mg/day, mean±SD, n=6): 840 ± 550 L
half-life (100 mg/day, t1/2,z, S1 100 mg/day, mean±SD, n=6): 42.9 ± 15.9 h
AUC(0-t) (150 mg/day, AUC0-24, S1 150 mg/day, Day 1, mean±SD, n=6): 8.8 ± 2.6 µM·h
AUC(0-t) (150 mg/day, AUC0-24, S1 150 mg/day, Day 7, mean±SD, n=6): 25 ± 8.6 µM·h
AUC(0-t) (150 mg/day, AUC0-24, S2 150 mg/day, Day 1, mean±SD, n=4): 7.2 ± 2.8 µM·h
AUC(0-t) (150 mg/day, AUC0-24, S2 150 mg/day, Day 18, mean±SD, n=4): 23 ± 9.5 µM·h
AUC(0-t) (150 mg/day, AUCt, S1 150 mg/day, Day 7, mean±SD, n=6): 46.5 ± 19.4 µM·h
AUC(0-t) (150 mg/day, AUCt, S2 150 mg/day, Day 18, mean±SD, n=4): 54.6 ± 25.1 µM·h
Cmax (150 mg/day, S1 150 mg/day, Day 1, mean±SD, n=6): 700 ± 200 nM
Cmax (150 mg/day, S1 150 mg/day, Day 7, mean±SD, n=6): 1500 ± 500 nM
Cmax (150 mg/day, S2 150 mg/day, Day 1, mean±SD, n=4): 400 ± 100 nM
Cmax (150 mg/day, S2 150 mg/day, Day 18, mean±SD, n=4): 1200 ± 300 nM
Vd/F (150 mg/day, S2 150 mg/day, mean±SD, n=4): 1010 ± 456 L
half-life (150 mg/day, t1/2,z, S1 150 mg/day, mean±SD, n=6): 33.1 ± 9.53 h
half-life (150 mg/day, t1/2,z, S2 150 mg/day, mean±SD, n=4): 43.1 ± 10.7 h
AUC(0-t) (180 mg/day, AUC0-24, S2 180 mg/day, Day 1, mean±SD, n=4): 7 ± 2.1 µM·h
AUC(0-t) (180 mg/day, AUC0-24, S2 180 mg/day, Day 18, mean±SD, n=4): 17 ± 8.8 µM·h
AUC(0-t) (180 mg/day, AUCt, S2 180 mg/day, Day 18, mean±SD, n=4): 35.1 ± 26.3 µM·h
Cmax (180 mg/day, S2 180 mg/day, Day 1, mean±SD, n=4): 500 ± 200 nM
Cmax (180 mg/day, S2 180 mg/day, Day 18, mean±SD, n=4): 1100 ± 500 nM
half-life (180 mg/day, t1/2,z, S2 180 mg/day, mean±SD, n=4): 23.5 ± 8.42 h
AUC(0-t) (200 mg/day, AUC0-24, S1 200 mg/day, Day 1, mean±SD, n=6): 9.6 ± 3.6 µM·h
AUC(0-t) (200 mg/day, AUC0-24, S1 200 mg/day, Day 7, mean±SD, n=6): 29 ± 4.5 µM·h
AUC(0-t) (200 mg/day, AUC0-24, S2 200 mg/day, Day 1, mean±SD, n=3): 12 ± 6.3 µM·h
AUC(0-t) (200 mg/day, AUC0-24, S2 200 mg/day, Day 18, mean±SD, n=3): 35 ± 4.6 µM·h
AUC(0-t) (200 mg/day, AUCt, S1 200 mg/day, Day 7, mean±SD, n=6): 63.5 ± 9.04 µM·h
AUC(0-t) (200 mg/day, AUCt, S2 200 mg/day, Day 18, mean±SD, n=3): 63.6 ± 17.5 µM·h
Cmax (200 mg/day, S1 200 mg/day, Day 1, mean±SD, n=6): 700 ± 300 nM
Cmax (200 mg/day, S1 200 mg/day, Day 7, mean±SD, n=6): 1700 ± 200 nM
Cmax (200 mg/day, S2 200 mg/day, Day 1, mean±SD, n=3): 1000 ± 400 nM
Cmax (200 mg/day, S2 200 mg/day, Day 18, mean±SD, n=3): 2500 ± 500 nM
Vd/F (200 mg/day, S1 200 mg/day, mean±SD, n=6): 721 ± 207 L
Vd/F (200 mg/day, S2 200 mg/day, mean±SD, n=3): 473 ± 68.4 L
half-life (200 mg/day, t1/2,z, S1 200 mg/day, mean±SD, n=6): 32.4 ± 4.79 h
half-life (200 mg/day, t1/2,z, S2 200 mg/day, mean±SD, n=3): 25.8 ± 1.46 h
AUC(0-t) (300 mg/day, AUC0-24, S1 300 mg/day, Day 1, n=1): 23 µM·h
AUC(0-t) (300 mg/day, AUC0-24, S1 300 mg/day, Day 7, n=1): 84 µM·h
AUC(0-t) (300 mg/day, AUCt, S1 300 mg/day, Day 7, n=1): 168 µM·h
Cmax (300 mg/day, S1 300 mg/day, Day 1, n=1): 1200 nM
Cmax (300 mg/day, S1 300 mg/day, Day 7, n=1): 5100 nM
Vd/F (300 mg/day, S1 300 mg/day, n=1): 348 L
half-life (300 mg/day, t1/2,z, S1 300 mg/day, n=1): 31 h
half-life (half-life, terminal, overall): ~33 h
oral absorption (in vivo, po): good oral absorption
